Drawing on ChEMBL document CHEMBL2057123, “Design and synthesis of novel lactate dehydrogenase A inhibitors by fragment-based lead generation” (J Med Chem, 2012), this text covers IC50, Kd and Activity for 27 molecules.

The target of experiment [1] is T1, L-lactate dehydrogenase A chain (Homo sapiens, UniProt P00338). Nature of the experiment: Inhibition of full length human recombinant LDHA expressed in Escherichia coli BL21 (DE3) cells after 10 mins by spectrophotometric analysis.
Experiment [2] deals with T1, L-lactate dehydrogenase A chain. Nature of the experiment: Binding affinity to 6-His-tagged human LDHA (2 to 322 amino acid residue) expressed in Escherichia coli BL21 (DE3) cells by SPR analysis. As to conditions: for pKd: read-out: Kd; for Kd: bl21-de3. (In SPR one partner is held on a chip, and binding of the other changes the refractive index at the surface.)
Experiment [3] has the same target. Description: Binding affinity to 6-His-tagged human LDHA (2 to 322 amino acid residue) expressed in Escherichia coli BL21 (DE3) cells by NMR analysis in presence of NADH. As to conditions: for pKd: read-out: Kd; for Kd: bl21-de3.
For experiment [4], the target named is L-lactate dehydrogenase B chain (Homo sapiens, UniProt P07195). Nature of the experiment: Inhibition of human recombinant LDHB (2 to 334 amino acid residue) expressed in Escherichia coli BL21 (DE3) cells after 10 mins by spectrophotometric analysis.
L-lactate dehydrogenase B chain, sequence (P07195 whole entry, the tested form may be a part): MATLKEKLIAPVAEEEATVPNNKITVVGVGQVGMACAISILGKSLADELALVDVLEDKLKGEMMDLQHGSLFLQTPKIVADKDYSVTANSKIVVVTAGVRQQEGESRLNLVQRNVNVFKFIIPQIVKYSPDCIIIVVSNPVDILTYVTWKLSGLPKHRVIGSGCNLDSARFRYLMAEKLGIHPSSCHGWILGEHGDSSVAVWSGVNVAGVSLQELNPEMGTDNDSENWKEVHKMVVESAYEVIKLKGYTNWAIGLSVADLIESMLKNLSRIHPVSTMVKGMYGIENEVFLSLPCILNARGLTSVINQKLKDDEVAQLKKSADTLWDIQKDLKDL
The target in experiment [5] is T1, L-lactate dehydrogenase A chain. Nature of the experiment: Binding affinity to 6-His-tagged human LDHA (2 to 322 amino acid residue) expressed in Escherichia coli BL21 (DE3) cells by NMR analysis in presence of NAD+. Put shortly: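 Ligand-observed NMR at 298 K, 600 MHz, in 100 mM HEPES pH 7.5, 2 mM TCEP, 0.02% sodium azide, with 1 mM NAD⁺ present. Binding was detected by WaterLOGSY and T₁ρ-filtered 1D spectra (LDHA 40−48 μM monomer). […] Single experiment.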

Molecules are shown by their SMILES. pIC50, pKd: −log10 of the molar value. Active and inactive are the calls of the source. The rule behind the calls is not given here. Some results are limits rather than exact numbers.

By pIC50 is commonly meant −log10 of the IC50, conventionally taken in molar units. With `Cc1nc2ccc(NC(=O)CCNC(=O)CCCc3ccc(CC(C(=O)O)C(=O)O)cc3)cc2s1`, the pIC50 in experiment [1] is 6.30.
By pKd is commonly meant −log10 of the Kd, conventionally taken in molar units. Turning to `O=c1[nH]n(-c2ccccc2)c2ncccc12`, the figures for the pKd in experiment [2] and in experiment [3] were 2.80 and 3.52, respectively. In experiment [1], the pIC50 is less than 3.30.
As for `CC(=O)Nc1ccc2nc(C)sc2c1`, the negative-log Kd (pKd) in experiment [2] was 3.10. Besides, the pIC50 in experiment [1] is less than 3.30.
The like results for `CCCSc1nc2ccc(NC(=O)CCNC(=O)NCCc3ccc(CC(C(=O)O)C(=O)O)cc3)cc2s1` were, in that order, 7.22 and 6.54.
In the case of `Cc1nc2ccc(NC(=O)CCNC(=O)NCCc3ccc(OC(C(=O)O)C(=O)O)cc3)cc2s1`, the pKd in experiment [2] is 5.92. For the same molecule, the pIC50 in experiment [1] is 4.53.
The like results for `CCCSc1nc2ccc(NC(=O)CCNC(=O)CCCc3ccc(CC(C(=O)O)C(=O)O)cc3)cc2s1` were, in that order, 8.10 and 6.57.
Turning to `Clc1ccccc1-c1nnn[nH]1`, in experiment [2], the Kd result is recorded as “Not Active”.
Consider `O=C(O)CC(=O)O` [MALONIC ACID], for which the pKd in experiment [3] was 2.30.
For the molecule `NS(=O)(=O)c1ccc(O)c2ccccc12`, the Kd result in experiment [2] is recorded as “Not Active”. Further, the pKd in experiment [3] was 3.40. Also, the negative-log IC50 (pIC50) in experiment [1] is less than 3.30.
Regarding `Nc1ncnc2c1ncn2[C@@H]1O[C@H](COP(=O)(O)O)[C@@H](O)[C@H]1O` [ADENOSINE PHOSPHATE], in experiment [2], the Kd entry is “Not Active”. Also, the pKd in experiment [3] was 3.19. Further, in experiment [1], the negative-log IC50 (pIC50) was less than 3.30.
Take `Cc1nc2ccc(NC(=O)CCNC(=O)NCCOc3ccc(CC(C(=O)O)C(=O)O)cc3)cc2s1`: the pIC50 in experiment [1] is 5.38.
For `Cc1nc2ccc(NC(=O)CCC(=O)O)cc2s1`, the figures for the pKd in experiment [2] and in experiment [3] were 3.30 and 3.27, respectively. Also, the pIC50 in experiment [1] was less than 3.30.
With `CCCSc1nc2ccc(NC(=O)CCNC(=O)NCCOc3ccc(CC(C(=O)O)C(=O)O)cc3)cc2s1`, the negative logarithm of the Kd (pKd) in experiment [2] is 7.34. Moreover, the negative logarithm of the IC50 (pIC50) in experiment [1] was 5.51.
As to `COCCNc1ncnc2ccccc12`, the figures for the pKd in experiment [2] and in experiment [3] were 2.52 and 2.62, respectively. The pIC50 in experiment [1] is less than 3.30.
In the case of `COc1ccc(CC(C(=O)O)C(=O)O)cc1`, the pKd in experiment [2] was 2.96; in experiment [3], 3.62. Moreover, in experiment [1], the pIC50 is less than 3.30.
With `O=C(O)c1nsnc1O`, the pIC50 in experiment [4] is 5.11; in experiment [1], 3.35. Besides, the Kd result in experiment [2] is given as “Not Active”.
Consider `O=C(O)c1cc2c(C(F)(F)F)cc(-c3ccccc3)cc2n1O`, for which the pKd in experiment [3] is less than 5.05. Further, the pIC50 in experiment [1] was less than 3.30.
`NC(=O)C1=CN([C@@H]2O[C@H](COP(=O)(O)OP(=O)(O)OC[C@H]3O[C@@H](n4cnc5c(N)ncnc54)[C@H](O)[C@@H]3O)[C@@H](O)[C@H]2O)CCC1`: the negative logarithm of the IC50 (pIC50) was 5.03 in experiment [4] and 3.88 in experiment [1]. Also, the pKd in experiment [2] was 4.89. Moreover, the result in experiment [5] was Active.
For `O=C(O)c1ccc2ccccc2c1O` [CARBOXYNAPHTHOL], the Kd result in experiment [2] is given as “Not Active”. Besides, the pKd in experiment [3] is 3.19. Further, in experiment [1], the pIC50 was less than 3.30.
In the case of `Cc1nc2ccc(NC(=O)CCNC(N)=O)cc2s1`, the Kd entry in experiment [3] is reported as “Active”.
In the case of `CCCSc1nc2ccc(NC(=O)CCNC(N)=O)cc2s1`, the negative logarithm of the Kd (pKd) in experiment [2] is 4.46. The Kd result in experiment [3] was “Active”. In addition, the pIC50 in experiment [1] is less than 3.30.
`Cc1nc2ccc(NC(=O)CCNC(=O)NCCOc3ccc(CCC(=O)O)cc3)cc2s1`: the pKd in experiment [2] is 5.49. Further, in experiment [1], the pIC50 is 4.06.
In the case of `Cc1nc2ccc(NC(=O)CCNC(=O)NCCc3ccc(CC(C(=O)O)C(=O)O)cc3)cc2s1`, in experiment [1], the negative-log IC50 (pIC50) was 5.72.
With `CCCSc1nc2ccc(NC(=O)CCC(=O)O)cc2s1`, the figures for the pKd in experiment [2] and in experiment [3] were 4.40 and 4.04, respectively. The negative-log IC50 (pIC50) in experiment [1] is less than 3.30.
With `NC(=O)C1=CN([C@@H]2O[C@H](COP(=O)(O)O)[C@@H](O)[C@H]2O)C=CC1`, the Kd result in experiment [2] is given as “Not Active”. For the same molecule, the pKd in experiment [3] is 2.40. Besides, the pIC50 in experiment [1] is less than 3.30.
For the molecule `CCCSc1nc2ccc(NC(=O)CCNC(=O)NCCc3ccc(OC(C(=O)O)C(=O)O)cc3)cc2s1`, in experiment [2], the pKd was 6.74. Moreover, the pIC50 in experiment [1] is 5.13.
With `c1cncc(-c2nc3ccccc3[nH]2)c1`, the Kd entry in experiment [2] was “Not Active”. The pKd in experiment [3] is 2.85. For the same molecule, the negative logarithm of the IC50 (pIC50) in experiment [1] is less than 3.30.
